Results taken from ChEMBL document CHEMBL1156628, “Further studies on lead compounds containing the opioid pharmacophore Dmt-Tic” (J Med Chem, 2008).
Active and inactive are the calls of the source. Where a SMILES comes first, the peptide text is derived from it. [ ]: non-standard residue; d: D form. The star is where a group is joined. Dmt = Cc1cc(O)cc(C)c1C[C@H](N)C(=O)O; Tic = O=C(O)[C@@H]1Cc2ccccc2CN1; NHBn = c1ccc(CN*)cc1; NHPh = c1ccc(N*)cc1

Columns and labels:
Mu-type opioid receptor = Mu-type opioid receptor (Rattus norvegicus, UniProt P33535); test: Displacement of [3H]DAMGO from mu opioid receptor in Sprague-Dawley rat brain P2 synaptosomal membrane
How it was run: (§1)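 Competition binding to Sprague-Dawley rat brain P2 synaptosomal membranes, preincubated to strip endogenous opioids and stored at −80 °C in buffered 20% glycerol. Incubated at equilibrium for 2.5 h at 23 °C. Separated on polyethylenimine-soaked (0.1%) glass-fibre filters washed three times in ice-cold buffered BSA. Duplicates at five to eight doses, 3–5 independent membrane preparations; Ki by Cheng–Prusoff, mean ± SE.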

[1] = target: Delta-type opioid receptor (Mus musculus, UniProt P32300); test: Antagonist activity at delta opioid receptor in mouse vas deferens assessed as effect on deltorphin 2-induced response; format: functional, tissue-based; conditions: read-out: pA2 (converted)
How it was run: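 Single mouse vas deferens suspended in an organ bath in balanced physiological salt buffer, pH 7.5. Agonism measured as inhibition of electrically evoked contraction, with IC50 taken from dose-response curves; DPDPE was the internal standard. Antagonism tested against deltorphin II and given as pA2 (Schild plot / Kosterlitz and Watt method). Values are mean ± SE of separate tissue assays.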

[2] = target: Delta-type opioid receptor (Rattus norvegicus, UniProt P33533); test: Displacement of [3H]deltorphin2 from delta opioid receptor in Sprague-Dawley rat brain P2 synaptosomal membrane; how it was run: as §1
Rattus norvegicus = species: Rattus norvegicus; test: Selectivity ratio of Ki for mu opioid receptor in Sprague-Dawley rat brain to Ki for delta opioid receptor in Sprague-Dawley rat brain
Plasma = test: Stability in Swiss mouse plasma after 4 hrs; format: ADME, cell-free
Brain = test: Stability in Swiss mouse brain after 2 hrs; format: ADME, tissue-based
Mus musculus [3] = test: Toxicity in Swiss-Webster mouse assessed as induction of agitated behavior at 10 ug, icv; format: organism-based; conditions: in vivo, icv_or_intrathecal
Mus musculus [4] = test: Antinociceptive activity in Swiss-Webster mouse at 10 ug, icv after 10 mins by hot plate test in presence of naltrindole; format: functional, organism-based
How it was run: (§2)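 Mice given sc naltrindole (3 mg/kg) or naloxone (10 mg/kg), then 20 min later 10 µg/mouse icv in 5 μL saline. Nociception measured by hot-plate (55 °C, latency to jump/lick/paw-shake, 30 s cut-off, every 10 min) or tail-flick.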

Mus musculus [5] = test: Antinociceptive activity in Swiss-Webster mouse at 10 ug, icv after 10 mins by hot plate test in presence of naloxone; format: functional, organism-based; how it was run: as §2
Mus musculus [6] = test: Antinociceptive activity in Swiss-Webster mouse at 10 ug, icv by tail flick test in presence of naloxone; format: functional, organism-based; how it was run: as §2
Mus musculus [7] = test: Antinociceptive activity in Swiss-Webster mouse at 10 ug, icv by tail flick test in presence of naltrindole; format: functional, organism-based; how it was run: as §2
Mus musculus [8] = test: Toxicity in icv dosed Swiss-Webster mouse assessed as induction of convulsion; format: organism-based; conditions: in vivo, icv_or_intrathecal
Mus musculus [9] = test: Analgesic activity in icv dosed Swiss-Webster mouse after 10 mins by hot plate test; format: functional, organism-based
How it was run: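 Male Swiss-Webster mice (20–25 g) given 5 μL of peptide in saline icv at bregma; only mice with a correct needle tract were counted. For hot plate: 55 ± 0.1 °C, start 10 min post-dose, latency to jump, lick or shake hind paw, 30 s cut-off, repeated every 10 min.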

Mus musculus [10] = test: Analgesic activity in icv dosed Swiss-Webster mouse by tail flick test; format: functional, organism-based
Mus musculus [11] = test: Toxicity in Swiss-Webster mouse assessed as induction of sedation at 10 ug, icv; format: organism-based; conditions: in vivo, icv_or_intrathecal

Chain of Delta-type opioid receptor (Mus musculus, UniProt P32300) (P32300 whole entry): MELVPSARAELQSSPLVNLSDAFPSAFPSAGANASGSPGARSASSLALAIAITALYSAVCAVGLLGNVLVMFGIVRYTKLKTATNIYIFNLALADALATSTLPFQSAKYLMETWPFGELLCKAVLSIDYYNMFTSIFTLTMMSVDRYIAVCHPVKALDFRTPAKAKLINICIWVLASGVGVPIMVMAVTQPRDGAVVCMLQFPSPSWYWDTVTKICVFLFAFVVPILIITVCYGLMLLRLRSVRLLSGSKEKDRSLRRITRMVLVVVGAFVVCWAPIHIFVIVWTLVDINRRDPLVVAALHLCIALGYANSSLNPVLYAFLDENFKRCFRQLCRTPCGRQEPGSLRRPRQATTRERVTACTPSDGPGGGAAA
Chain of Delta-type opioid receptor (Rattus norvegicus, UniProt P33533) (P33533 whole entry): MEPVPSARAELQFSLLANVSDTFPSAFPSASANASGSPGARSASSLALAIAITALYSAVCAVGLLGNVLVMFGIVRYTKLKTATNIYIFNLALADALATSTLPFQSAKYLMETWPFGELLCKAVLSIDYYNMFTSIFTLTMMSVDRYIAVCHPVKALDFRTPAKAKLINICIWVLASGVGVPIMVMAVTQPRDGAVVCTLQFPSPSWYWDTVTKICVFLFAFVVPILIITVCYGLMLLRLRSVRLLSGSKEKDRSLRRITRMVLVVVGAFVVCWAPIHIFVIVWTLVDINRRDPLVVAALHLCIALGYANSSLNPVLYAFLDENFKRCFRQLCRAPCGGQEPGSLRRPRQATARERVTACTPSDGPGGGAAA
Chain of Mu-type opioid receptor (P33535 whole entry): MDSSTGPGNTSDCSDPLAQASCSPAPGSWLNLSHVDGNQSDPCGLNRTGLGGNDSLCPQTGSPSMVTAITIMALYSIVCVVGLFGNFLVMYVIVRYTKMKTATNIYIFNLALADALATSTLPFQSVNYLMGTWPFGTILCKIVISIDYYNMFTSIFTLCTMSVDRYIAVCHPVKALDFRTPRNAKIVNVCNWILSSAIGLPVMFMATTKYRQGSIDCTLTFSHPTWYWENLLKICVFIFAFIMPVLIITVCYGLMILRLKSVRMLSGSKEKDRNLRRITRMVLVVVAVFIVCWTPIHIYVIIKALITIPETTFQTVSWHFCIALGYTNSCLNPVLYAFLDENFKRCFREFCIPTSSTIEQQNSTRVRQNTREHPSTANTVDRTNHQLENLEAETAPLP

SMILES | Ki (Mu-type opioid receptor) | Kb [1] | Ki [2] | Ratio Ki (Rattus norvegicus) | further results
Cc1cc(O)cc(C)c1C[C@H](N)C(=O)N1Cc2ccccc2C[C@H]1C(=O)N[C@H](CC(=O)O)c1nc2ccccc2n1C | 11.8 nM | 0.224 nM | 0.07 nM | 169 | –
Cc1cc(O)cc(C)c1C[C@H](N)C(=O)N1Cc2ccccc2C[C@H]1C(=O)NCC(=O)NCc1ccccc1 (H-[Dmt]-[Tic]-Gly-NHBn) | – | – | – | 5 | –
Cc1cc(O)cc(C)c1C[C@H](N)C(=O)N1Cc2ccccc2C[C@H]1C(=O)N[C@@H](CC(=O)O)C(=O)Nc1ccccc1 | 10.8 nM | 0.398 nM | 0.036 nM | 300 | –
Cc1cc(O)cc(C)c1C[C@H](N)C(=O)N1Cc2ccccc2C[C@H]1C(=O)N[C@@H](CC(=O)O)C(=O)N(C)c1ccccc1 | 364 nM | 1.78 nM | 0.186 nM | 1960 | –
Cc1cc(O)cc(C)c1C[C@H](N)C(=O)N1Cc2ccccc2C[C@H]1C(=O)NCC(=O)N(C)c1ccccc1 | 1.75 nM | 1.58 nM | 0.143 nM | 12 | –
Cc1cc(O)cc(C)c1C[C@H](N)C(=O)N1Cc2ccccc2C[C@H]1C(=O)N[C@@H](CC(=O)O)c1nc2ccccc2[nH]1 | – | 0.126 nM | – | 122 | Stability (Plasma): Stable; Stability (Brain): Stable; Activity (Mus musculus [3]): Toxic; Activity (Mus musculus [4]): Active; Activity (Mus musculus [5]): Active; Activity (Mus musculus [6]): inactive; Activity (Mus musculus [7]): inactive; Activity (Mus musculus [8]): Toxic; Activity (Mus musculus [9]): Dose-dependent effect; Activity (Mus musculus [10]): Dose-dependent effect
Cc1cc(O)cc(C)c1C[C@H](N)C(=O)N1Cc2ccccc2C[C@H]1C(=O)N[C@H](CC(=O)O)C(=O)Nc1ccccc1 | 7.49 nM | 2.4 nM | 0.058 nM | 129 | –
Cc1cc(O)cc(C)c1C[C@H](N)C(=O)N1Cc2ccccc2C[C@H]1C(=O)NCC(=O)Nc1ccccc1 (H-[Dmt]-[Tic]-Gly-NHPh) | – | – | – | 4 | –
Cc1cc(O)cc(C)c1C[C@H](N)C(=O)N1Cc2ccccc2C[C@H]1C(=O)N[C@H](CC(=O)O)c1nc2ccccc2[nH]1 | 16.1 nM | – | 0.067 nM | 240 | –
Cc1cc(O)cc(C)c1C[C@H](N)C(=O)N1Cc2ccccc2C[C@H]1C(=O)N[C@@H](CC(=O)O)C(=O)NCc1ccccc1 (H-[Dmt]-[Tic]-Asp-NHBn) | 309 nM | 2.95 nM | 0.054 nM | – | –
Cc1cc(O)cc(C)c1C[C@H](N)C(=O)N1Cc2ccccc2C[C@H]1C(=O)N[C@H](CC(=O)O)C(=O)N(C)c1ccccc1 | 45 nM | 8.71 nM | 0.084 nM | 536 | –
Cc1cc(O)cc(C)c1C[C@H](N)C(=O)N1Cc2ccccc2C[C@H]1C(=O)N[C@@H](CC(=O)O)c1nc2ccccc2n1C | 5.93 nM | 0.126 nM | 0.059 nM | 101 | Stability (Plasma): Stable; Stability (Brain): Stable; Activity (Mus musculus [4]): Active; Activity (Mus musculus [11]): Toxic; Activity (Mus musculus [5]): Active; Activity (Mus musculus [6]): inactive; Activity (Mus musculus [7]): inactive; Activity (Mus musculus [8]): Toxic; Activity (Mus musculus [9]): Dose-dependent effect; Activity (Mus musculus [10]): Dose-dependent effect
